Measurements as given in the EternaBench riboswitch data.

System: MS2 coat protein
Assay: apparent Kd, MS2 coat protein; higher = weaker binding; RNA-MaP array; FMN 200 µM where present
In short: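 The apparent Kd is reported as the median of filtered per-cluster binding-curve fits. To get these curves, designs transcribed by stalled E. coli RNA polymerase on Illumina sequencing-chip clusters were titrated with SNAP-549-labelled MS2 coat protein from 0.7 or 1.5 nM, doubling to 3 µM. Titrations were run without and then with constant ligand in 100 mM Tris-HCl pH 7.5, 80 mM KCl, 4 mM MgCl2, BSA, DTT, yeast tRNA and Tween-20, and green signal was normalised to red-channel RNA signal and control-cluster median Fmax.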

[1] = designed as: OFF switch for flavin mononucleotide, no ligand
[2] = ligand present: flavin mononucleotide, designed as: OFF switch for flavin mononucleotide
[3] = designed as: ON switch for flavin mononucleotide, no ligand
[4] = ligand present: flavin mononucleotide, designed as: ON switch for flavin mononucleotide

Sequence	apparent Kd [1] [nM]	apparent Kd [2] [nM]	apparent Kd [3] [nM]	apparent Kd [4] [nM]
GCACAAAGGUGACACCGUGUCGCUCAGGAUAUACGUGACGGCCCUCGCACAUGAGGAUCACCCAUGUAGAAGGGAGUUAAACGG	7.66	14.9	–	–
ACAUGCAUAGCGAUAUGAUCGAGAGAUCAUGUCGCUAAAUUUAGAAGGACAUGAGGAUCACCCAUGUAGGAUAUGGGAGCAUGU	–	–	49.5	10.8
UGCCAGGAGGAGAAGGGAGCACAUGAGGAUCACCCAUGUGGUCCGGGCUGCUCAGGAUAUCCUAACUGUACGCAUUACUACGAA	119	23.2	–	–
UAAAAGUCAGGAUAUGCGAAGGCGUCUGAUAGACGAGGCUAGCAGAAGGGACAUGAGGAUCACCCAUGUGAAAU	51.8	138	–	–
AACAGGUUCACAUGAGGAUCACCCAUGUUAGCCUAAUGUAGGAGAAGGACGGUAGCUGGGCUGACGUAGGAUAUCCUACUGUGA	–	–	5.08	5.11
AUCAGCUCGUCAGGAUAUACGUCACUGCCUCAGCAGUGUGGUAAGAUCACAUGAGGAUCACCCAUGUAGAAGGGACGAGCUGAU	15.5	299	–	–
ACAUACAUUCGAGGAUAUCGGUGAGAAAUCUUUCGAGAAGGCGAUUCAUGAUUUAUUAUCCUGGACAUGAGGAUCACCCAUGUA	–	–	78.9	62.8
ACGAGGCUAGGAUAUACACAUCUGAUGACUCAUCCUAAAACACAUGAGGAUCACCCAUGUAGAAGGAGCAAAUA	20.3	15.1	–	–
AUCUAGUCAGGAUAUCGUACAAUAUGGAAAACAUAGAGGUACGAGAAGGGACAUGAGGAUCACCCAUGUAAAAC	36.2	38	–	–
AAUUUACAGCGAGGAUAUACAUGAGGAUCACCCAUGUAAUCAUAUGAUAUUUUUUUUGUAUGAGUGUAGAAGGCGCAAAUAAAA	10.2	9.61	–	–
GGACGUCACAUGAACAUGAGGAUCACCCAUGUAAAUUCUCAUGAGGAUAUGGAUCCUAAUUGGAUCCAGAAGGCAUGGACGUCC	–	–	960	373
GGAUGACAAAGUCAUCCUAUUCGAACAUGAGGAUCACCCAUGUAGGAUAUGCUACUCAAAGAGUAGCAGAAGGACAUGUGCUUU	37.6	165	–	–
UGUCGGAGCAGAGGAUAUUACAUGAGGAUCACCCAUGUAUGAACCAAUAGCUGGAAACACCAAUGUAAGAAGGCUGCUCCGACA	19.8	146	–	–
GGCGUUCGCACAGGAUAUGCAUUAGACAUGAGGAUCACCCAUGUAGGCUAAGCAGAAGGGUGGGUGUGUCUAAGGAAAUUCUUC	–	–	172	42.4
GUGUACAGAGGAUAUAUAUGAGCUAGGAAACUAGCAACCUCACAUGAGGAUCACCCAUGUAGAAGGCUGUACAC	103	346	–	–
AUCAGCUCGUCAGGAUAUACGUCACUGCGUUAGCAGUGUGGUAAGAUCACAUGAGGAUCACCCAUGUAGAAGGGACGAGCUGAU	13.8	263	–	–
UUUAAUUAGUAAGGAUAUACUAGUGAUUAACUUGUAGAAGGUACAGUCUUAUGUAUAACAAAUUAACAUGAGGAUCACCCAUGU	–	–	9.54	8.3
UGCUAGUCAGGAUAUACGAACAUGUCAAAAGACGUGAAGGGACAUGAGGAUCACCCAUGUAGAAGGGACUAGCC	33.2	162	–	–
UGAUUUCAUGUAGGAUAUGCAUGGCGAAGCUACGCAGAAGGACAUGAGGAUCACCCAUGUUUUAGCGUCUGAGUAUAGAUUCUA	140	158	–	–
GGAUAGGACAGAGGAUAUACGUGCUAGAGAUACUAGCAAAAUUUCCUCACAUGAGGAUCACCCAUGUAGAAGGCUGUCUUAUCG	16	191	–	–
UGUGUUAUCGGAGGAUAUCGAUAUCAAACAUGAGGAUCACCCAUGUUGAGGAUCACCCAUGUCCACGAGAAGGCCGGCGUACUC	–	–	23.8	24.1

Sequence	apparent Kd [1] [nM]	apparent Kd [2] [nM]	apparent Kd [3] [nM]	apparent Kd [4] [nM]
GGUACCAACACAGGAUAUGCUAUCCUUUGGGUAGCAGAAGGGUGAAAACAUGAGGAUCACCCAUGUGGUACCGGGCGUGAGCCC	–	–	519	45.4
CGAUAUUAUGCAGGAUAUCUCCCUUGAAUGCGGAGAGAAGGGCAUAGGGAGACAUACGCCUUAUUACAUGAGGAUCACCCAUGU	9.4	8.29	–	–
UUAUUUUUACAGAAGGUUUAAUAAUAUGUAUGAGAAGGAUAUGUAACAUGAGGAUCACCCAUGUUUUAUUUAUAUGAGGAUCAU	–	9.31	–	–
GGAUAGGACAGAGGAUAUACAGAUAGGAUCUACUAUCAAACAUUCCUGACAUGAGGAUCACCCAUGUAGAAGGCUGUCCUAUCG	22.7	75.4	–	–
GUGUACAGAGGAUAUGCUUGAAUCUAGCGAAGCUAGGUUCGACAUGAGGAUCACCCAUGUAGAAGGCUGUACAC	13.6	12.7	–	–
CAUUUGUGAGGAUAUCAGGUGUGCUAGCGUACUGGUACAUCUGAGAAGGCACAUGAGGAUCACCCAUGUUUCUU	–	43.3	–	–
GGAUCACAAAGUGAUCCAAUACGAACAUGAGGAUCACCCAUGUAGGAUAUGCUACUCAAAGAGUAGCAGAAGGACAUGUGCCUU	35.4	296	–	–
GAACCACAUGAGGAUCACCCAUGUCUAAGAAAUUAAGGAUAUGCACAAAAGGAAAUAACUGCAGAAGGUAAACGAA	–	–	33.4	27.4
CUAUGAGCGAUAGGAUAUACUGAGAUUGAGUGGGUAGAAGGAUCGAUAGUGUAGAAGACAUGAGGAUCACCCAUGUUACGGGUU	–	–	892	290
GUGAGUAGUCAGGAUAUGCUGUACAAAAGUACAGCAGAAGGGAUUACAUGAGGAUCACCCAUGUUUACCUCAUG	574	884	–	–
GUCGGGAUUACAUGAGGAUCACCCAUGUCAGAACGGGCAGUCAGAAGGUGCCAUUAGGGAGAGGGUAAGGAUAUGAUUUUUGGC	–	–	11.3	9.92
GGUACUCAAAGAGUACCAAUACGAACAUGAGGAUCACCCAUGUAGGAUAUGCUACUCGAAGAGUAGCAGAAGGACAUGUGCCUA	16.9	113	–	–
GGCGAAGAGGCUAACAUGAGGAUCACCCAUGUGGACUCAUGGUAGGAUAUGCUGUACAAAGUACAGCAGAAGGGCCGCUGAGCC	–	–	146	663
GUGUAGUCAGGAUAUACAUAGGAAGAGAAGAGAAGAGAAGUACAUGAGGAUCACCCAUGUAGAAGGGACAGUGU	24.3	25.1	–	–
UGGUCAUGAUCAGGAUAUUAACAUGGGCUACAUUAAGAAGGGAUAGUGAGAUGCGAACGGAGCGACAUGAGGAUCACCCAUGUA	–	–	39.2	25.5
UCGAACGGAAACAAAGUAAAUAGACAUGAGGAUCACCCAUGUAAGGAUAUGCCUACUAAAAGUAGGCAGAAGGUACGCGUUCGA	16.5	20.7	–	–
UAUUAAUACGAAGGAUAUGGUUACAUGAGGAUCACCCAUGUAUGUAUAUUGAUCUAGUUUUUUAACCAGAAGGUCGUGAGUAAA	30.6	48.6	–	–
UCUACAUAAAUUCAUCAAUACAGAAAGGAUAUGAAAUACAUGAGGAUCACCCAUGUUCAUGGGAAUUAGAAGGUUCAAUUAGCU	220	137	–	–
ACAUGAGGAUCACCCAUGUUUUCAUGGAUUAUUAUUCUUUGAUAGGAUAUGUUAGUUAAGUAUUUACAGAAGGAUCAUUACCAA	22.6	16.1	–	–
ACGGCAAUCGAAGGAUAUGGUUACAUGAGGAUCACCCAUGUCUAGGGUCUAAUUAGGUAUAAUUACCAGAAGGUCGAAGGCCUA	93.7	122	–	–
UAUGUAUCCUCGGGAUCCACAUGAGGAUCACCCAUGUAGACUCAGGAUAUCCAAUGCGUUGACAGGGAGAAGGGAGUUCGCAUG	44.2	36.2	–	–
